Measured values: ChEMBL document CHEMBL1147067, “Inhibitors of metabolism rescue cell death in Huntington's disease models” (Proc Natl Acad Sci U S A, 2007)
The source made the active and inactive calls. No cut-off for these calls is given here.

Assays:
Rattus norvegicus [1] = species on record: Rattus norvegicus; assay: Cell death rescue in rat striatal neuronal N548 mutant cells at 10 uM after 2 days by calcein acetoxymethyl ester assay in presence of LY-294002; type: functional
Rattus norvegicus [2] = species on record: Rattus norvegicus; assay: Cell death rescue in rat striatal neuronal N548 mutant cells at 10 uM after 2 days by calcein acetoxymethyl ester assay in presence of U0126; type: functional
Drosophila [3] = assay: Cell death rescue of neuronal cells in drosophila Huntington's disease model; type: functional, organism-based
Outline: (§1)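 Flies of Drosophila HD strain 8534, which express human htt 1–170 with 120Q in the eye, were fed compound mixed into food (renewed every 2 days) or vehicle (0.1% DMSO) at 25°C. Rhabdomeres per ommatidium were counted by the pseudopupil technique at 9 days post-eclosion, blinded, with equal numbers of males and females. 8–10 flies per treatment, 35 ommatidia each; Student's t test.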

[4] = Toxicity in rat striatal neuronal N548 mutant cells; conditions: read-out: TC50 (the source's name)
Rattus norvegicus [5] = species on record: Rattus norvegicus; assay: Cell death rescue in rat striatal neuronal N548 mutant cells by calcein acetoxymethyl ester assay; type: functional
Outline: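 N548 mutant cells in serum-deprived medium (0.5% FCS, 39°C) were treated across a dose range. Viability was read by calcein acetoxymethyl ester fluorescence and expressed as fold increase over DMSO-treated cells. Triplicate wells, mean ± SD.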

Rattus norvegicus [6] = species on record: Rattus norvegicus; assay: Cell death rescue in rat striatal neuronal N548 mutant cells analysed every day for 7 days at 10 uM by trypan blue dye-exclusion assay; type: functional
Outline: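 Death was induced in N548 mutant cells by switching to 0.5% FCS medium at 39°C, with compound or DMSO present. Viability was measured daily for 7 days by automated trypan blue (0.4%) dye exclusion, counting at least 200 cells per sample and reporting % trypan blue-negative cells. Two independent experiments were run, each in duplicate.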

[7] = Decrease in htt expression in rat striatal neuron N548 mutant cells assessed as visible htt aggregation after 12 hrs by Western blotting; type: functional; parameters: scale not given: the % may be the effect or the level left
[8] = Cell death rescue in rat striatal neuron N548 mutant cells; type: functional
Caenorhabditis elegans [9] = assay: Toxicity in Caenorhabditis elegans Huntington's disease model; type: organism-based; conditions: for TC50: caenorhabditis elegans, in vivo
Drosophila [10] = assay: Toxicity in drosophila Huntington's disease model; type: organism-based; conditions: in vivo
Caenorhabditis elegans [11] = assay: Cell death rescue of ASH neuronal cells in Caenorhabditis elegans Huntington's disease model; type: functional, organism-based
Outline: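 pqe-1;Htn-Q150 C. elegans L1 larvae, which express human htt 1–171 with 150Q in ASH neurons, were kept at 15°C in liquid S medium with E. coli OP50 and compound or DMSO (1.5%). A starvation variant used L1-arrested larvae without food at 25°C. ASH survival was scored as GFP fluorescence in live animals, 100 neurons in more than 50 animals per treatment per time point.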

Drosophila [12] = assay: Decrease in rhabdomere degeneration in Drosophila photoreceptor assessed as number of rhabdomeres per ommatidium at day 9; type: functional, organism-based; outline: as §1
Rattus norvegicus [13] = species on record: Rattus norvegicus; assay: Suppression of cell death in rat striatal neuronal N548 mutant cells assessed as suppression of caspase 3 activation by Western blotting; type: functional
Outline: (§2)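 Serum-deprived N548 mutant cells (0.5% FCS, 39°C) were treated with compound or DMSO. Cleaved active caspase 3 and caspase 7 fragments were detected by Western blotting, with tubulin as loading control.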

Rattus norvegicus [14] = species on record: Rattus norvegicus; assay: Suppression of cell death in rat striatal neuronal N548 mutant cells assessed as suppression of caspase 7 activation by Western blotting; type: functional; outline: as §2
Rattus norvegicus [15] = species on record: Rattus norvegicus; assay: Decrease in ATP levels in rat striatal neuronal N548 mutant cells after 8 hrs in serum-deprived medium by luminescence-based assay in presence of glucose; type: functional
Outline: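 N548 mutant cells were plated at 10^5 cells per 60-mm dish, treated, and after 8 h in serum-deprived medium were lysed. Total ATP was measured by luciferase luminescence (12 s integration), normalized to cell number, and expressed relative to untreated cells at 0 h (100%). Triplicate, mean ± SD.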

Rattus norvegicus [16] = species on record: Rattus norvegicus; assay: Activation of ERK in rat striatal neuronal N548 mutant cells at 10 uM by Western blotting
Outline: (§3)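 N548 mutant htt-expressing striatal cells were treated with compound or vehicle (0.1% DMSO) in serum-deprived medium (0.5% FCS, 39°C) or in 10% serum medium. Lysates were Western blotted with phospho-specific antibodies against AKT Ser473, AKT Thr308 and ERK Thr202/Tyr204. Total AKT, total ERK and tubulin served as controls. The concentration series was read at 8 h.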

Rattus norvegicus [17] = species on record: Rattus norvegicus; assay: Activation of AKT in rat striatal neuronal N548 mutant cells at 10 uM by Western blotting; outline: as §3
[18] = molecular target: Tyrosine-protein kinase JAK2 (Rattus norvegicus) (UniProt Q62689); assay: Activation of JAK2 in rat striatal neuronal N548 mutant cells
Rattus norvegicus [19] = species on record: Rattus norvegicus; assay: Activation of NF-kappaB in rat striatal neuronal N548 mutant cells
[20] = molecular target: MAP kinase p38 (Homo sapiens) (UniProt O15264+Q15759+Q16539+P53778); assay: Activation of p38 MAPK in rat striatal neuronal N548 mutant cells
[21] = molecular target: Glycogen synthase kinase-3 alpha (Rattus norvegicus) (UniProt P18265); assay: Activation of GSKalpha in rat striatal neuronal N548 mutant cells
[22] = molecular target: Glycogen synthase kinase-3 beta (Rattus norvegicus) (UniProt P18266); assay: Activation of GSKbeta in rat striatal neuronal N548 mutant cells
Rattus norvegicus [23] = species on record: Rattus norvegicus; assay: Activation of ERK in rat striatal neuronal N548 mutant cells after 8 hrs by Western blotting; outline: as §3
Rattus norvegicus [24] = species on record: Rattus norvegicus; assay: Activation of AKT in rat striatal neuronal N548 mutant cells after 8 hrs by Western blotting; outline: as §3
Rattus norvegicus [25] = species on record: Rattus norvegicus; assay: Activation of ERK in rat striatal neuronal N548 mutant cells at 50 uM by Western blotting; outline: as §3
Rattus norvegicus [26] = species on record: Rattus norvegicus; assay: Activation of AKT in rat striatal neuronal N548 mutant cells at 50 uM by Western blotting; outline: as §3
Rattus norvegicus [27] = species on record: Rattus norvegicus; assay: Activation of AKT in DNA-deficient rat striatal neuronal N548 mutant cells at 10 uM after 6 hrs by Western blotting
Rattus norvegicus [28] = species on record: Rattus norvegicus; assay: Cell death rescue in DNA-deficient rat striatal neuronal N548 mutant cells at 10 uM; type: functional
[29] = Cell death rescue in rat striatal neuron N548 mutant cells relative to rotenone; type: functional
Rattus norvegicus [30] = species on record: Rattus norvegicus; assay: Activation of ERK in […] rat striatal neuronal N548 mutant cells at 10 uM after 6 hrs by Western blotting; conditions: 50 uM, in the assay text read “50 uM” for “10 uM”
Outline: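 N548 mutant htt-expressing striatal cells were exposed to compound or vehicle (0.1% DMSO) in serum-deprived medium (0.5% FCS, 39°C). Lysates were analysed by Western blotting with a phospho-specific antibody against threonine 202/tyrosine 204 ERK. Total ERK and tubulin served as controls.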

Sequence of Glycogen synthase kinase-3 alpha (Rattus norvegicus) (P18265 whole entry): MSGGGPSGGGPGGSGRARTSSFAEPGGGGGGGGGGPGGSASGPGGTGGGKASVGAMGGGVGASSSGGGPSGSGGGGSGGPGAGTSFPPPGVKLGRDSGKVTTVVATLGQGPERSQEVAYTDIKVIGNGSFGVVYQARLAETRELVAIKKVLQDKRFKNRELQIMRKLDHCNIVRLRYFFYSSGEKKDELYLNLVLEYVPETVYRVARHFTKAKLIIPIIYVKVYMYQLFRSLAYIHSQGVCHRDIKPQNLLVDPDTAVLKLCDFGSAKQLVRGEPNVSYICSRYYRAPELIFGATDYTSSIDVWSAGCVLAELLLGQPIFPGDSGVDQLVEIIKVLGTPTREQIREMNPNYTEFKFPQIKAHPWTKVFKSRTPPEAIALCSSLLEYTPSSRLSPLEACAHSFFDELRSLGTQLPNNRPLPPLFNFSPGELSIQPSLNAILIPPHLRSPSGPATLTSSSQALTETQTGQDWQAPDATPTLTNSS
Sequence of Tyrosine-protein kinase JAK2 (Rattus norvegicus) (Q62689 whole entry): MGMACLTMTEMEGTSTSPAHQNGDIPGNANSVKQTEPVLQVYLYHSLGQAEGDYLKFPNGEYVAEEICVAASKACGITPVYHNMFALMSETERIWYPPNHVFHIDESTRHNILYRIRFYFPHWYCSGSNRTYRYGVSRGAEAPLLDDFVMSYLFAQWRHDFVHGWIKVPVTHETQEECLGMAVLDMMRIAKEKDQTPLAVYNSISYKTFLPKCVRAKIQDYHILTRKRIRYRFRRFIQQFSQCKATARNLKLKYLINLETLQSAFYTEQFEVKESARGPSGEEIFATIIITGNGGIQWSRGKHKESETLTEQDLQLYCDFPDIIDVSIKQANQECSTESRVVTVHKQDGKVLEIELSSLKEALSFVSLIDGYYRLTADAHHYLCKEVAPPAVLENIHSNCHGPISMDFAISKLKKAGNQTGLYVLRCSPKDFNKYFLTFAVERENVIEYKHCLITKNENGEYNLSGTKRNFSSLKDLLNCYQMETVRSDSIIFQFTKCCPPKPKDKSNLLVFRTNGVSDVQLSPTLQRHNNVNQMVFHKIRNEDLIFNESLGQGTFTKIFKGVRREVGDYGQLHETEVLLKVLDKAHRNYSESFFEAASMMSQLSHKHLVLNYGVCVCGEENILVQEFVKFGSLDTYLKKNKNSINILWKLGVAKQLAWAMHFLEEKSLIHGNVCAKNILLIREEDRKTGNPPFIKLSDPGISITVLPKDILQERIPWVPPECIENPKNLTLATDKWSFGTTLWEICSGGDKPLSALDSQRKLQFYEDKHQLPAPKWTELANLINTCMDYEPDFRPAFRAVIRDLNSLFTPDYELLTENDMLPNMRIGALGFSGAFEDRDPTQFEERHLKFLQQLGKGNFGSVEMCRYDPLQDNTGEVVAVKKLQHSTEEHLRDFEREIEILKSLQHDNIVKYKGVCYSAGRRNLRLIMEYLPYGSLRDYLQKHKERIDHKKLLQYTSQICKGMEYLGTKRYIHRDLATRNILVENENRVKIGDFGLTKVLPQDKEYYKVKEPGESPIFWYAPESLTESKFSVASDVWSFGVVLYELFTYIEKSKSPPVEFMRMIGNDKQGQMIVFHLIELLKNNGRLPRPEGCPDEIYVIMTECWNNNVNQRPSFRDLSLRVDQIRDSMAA
Sequence of Glycogen synthase kinase-3 beta (Rattus norvegicus) (P18266 whole entry, looked up): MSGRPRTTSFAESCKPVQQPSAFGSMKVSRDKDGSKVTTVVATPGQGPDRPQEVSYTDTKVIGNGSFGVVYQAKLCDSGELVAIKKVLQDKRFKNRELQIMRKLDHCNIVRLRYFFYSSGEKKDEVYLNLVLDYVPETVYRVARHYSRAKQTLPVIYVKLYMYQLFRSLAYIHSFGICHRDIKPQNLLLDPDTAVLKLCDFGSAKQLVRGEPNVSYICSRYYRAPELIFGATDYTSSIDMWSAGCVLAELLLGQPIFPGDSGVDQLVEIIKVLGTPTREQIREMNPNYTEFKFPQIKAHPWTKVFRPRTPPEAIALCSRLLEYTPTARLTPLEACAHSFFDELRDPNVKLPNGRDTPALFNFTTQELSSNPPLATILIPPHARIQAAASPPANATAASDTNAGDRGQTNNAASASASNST

With C=C(C)[C@H]1Cc2c(ccc3c2O[C@@H]2COc4cc(OC)c(OC)cc4[C@@H]2C3=O)O1 [ROTENONE] the Activity (Rattus norvegicus [1]) was “inactive”, the Activity (Rattus norvegicus [2]) was “inactive” and the EC50 (Drosophila [3]) was 10 µM. The CC50 [4] was 40 µM, the Activity (Rattus norvegicus [5]) was “Active” and the Activity (Rattus norvegicus [6]) was “Active”. For the same compound, the Activity [7] was under 1%, the EC50 [8] was 0.5 µM and the EC50 (Caenorhabditis elegans [9]; Caenorhabditis elegans) was 2 µM. The TC50 (Caenorhabditis elegans [9]) was 16 µM, the TC50 (Drosophila [10]) was 50 µM and the EC50 (Caenorhabditis elegans [11]) was 2 µM. The Activity (Drosophila [12]) was “Active”, the Activity (Rattus norvegicus [13]) was “Active” and the Activity (Rattus norvegicus [14]) was “Active”. For the same compound, the Activity (Rattus norvegicus [15]) was “inactive”, the Activity (Rattus norvegicus [16]) was “Active” and the Activity (Rattus norvegicus [17]) was “Active”. For the same compound, the Activity [18] was “inactive”, the Activity (Rattus norvegicus [19]) was “inactive” and the Activity [20] was “inactive”. The Activity [21] was “inactive”, the Activity [22] was “inactive” and the Activity (Rattus norvegicus [23]) was “Dose-dependent effect”. For the same compound, the Activity (Rattus norvegicus [24]) was “Dose-dependent effect”, the Activity (Rattus norvegicus [25]) was “Active” and the Activity (Rattus norvegicus [26]) was “Active”. The Activity (Rattus norvegicus [27]) was “Active” and the Activity (Rattus norvegicus [28]) was “Active”.
Work on [F-].[Na+] [SODIUM FLUORIDE] yielded a CC50 [4] of 10000 µM, an Activity [29] of 0.6 and an EC50 [8] of 2000 µM.
Work on O=[N+]([O-])c1ccc(O)c([N+](=O)[O-])c1 [2,4-DINITROPHENOL] yielded an EC50 (Drosophila [3]) of 1250 µM, a CC50 [4] of 16000 µM and an Activity [29] of 1. It also gave an EC50 [8] of 200 µM, a TC50 (Caenorhabditis elegans [9]) of 2000 µM and a TC50 (Drosophila [10]) of 10000 µM. The EC50 (Caenorhabditis elegans [11]) was 700 µM.
For CC(C)(C)OC(=O)N[C@@H](CC(=O)O)C(=O)CF, the Activity (Rattus norvegicus [26]) was “Active” and the Activity (Rattus norvegicus [30]) was “Active”.
